From ChEMBL document CHEMBL1914346, “Discovery and synthesis of novel substituted benzocoumarins as orally active lipid modulating agents” (Bioorg Med Chem Lett, 2011) come the findings set out here.

The subject of data set [1] is Syrian golden hamster. Briefly: Toxicity in syrian golden hamster. The following applies: in vivo. The format is organism-based, Mesocricetus auratus. In short, it runs like this:
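HFD-fed male Golden Syrian hamsters, eight per group, dosed orally at 10 mg/kg once daily for 7 days in 0.1% gum acacia. Body weight was recorded daily and food intake was monitored, then compared with HFD vehicle controls.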

Data set [2] relates to Syrian golden hamster. Briefly: Antidyslipidemic activity in high fat diet-fed dyslipidemic syrian golden hamster model assessed as decrease in serum LDL level at 10 mg/kg, po administered once daily for 7 days relative to vehicle treated control. On the set-up: scale not given: the % may be the effect or the level left. The format is functional, Mesocricetus auratus. In short, it runs like this: (§1)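 Male Golden Syrian hamsters, 12 weeks old, 110 ± 10 g, eight per group, fed high-fat diet plus fructose daily on days 1–10. Oral dosing once daily on days 4–10 in 0.1% gum acacia; HFD-fed vehicle animals served as controls. After the last dose, retro-orbital blood was taken into EDTA and plasma lipids were measured enzymatically on an autoanalyzer. Results are % change versus HFD controls; t-test/ANOVA, p<0.05.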

The test system of data set [3] is Syrian golden hamster. Briefly: Antidyslipidemic activity in high fat diet-fed dyslipidemic syrian golden hamster model assessed as decrease in serum triglyceride level at 10 mg/kg, po administered once daily for 7 days relative to vehicle treated control. On the set-up: scale not given: the % may be the effect or the level left. The format is functional, Mesocricetus auratus. In short, it runs like this:
as §1

Data set [4] is described as follows: Antioxidant activity assessed as trolox equivalent by TEAC assay. The format is functional.
In data set [5] the test system is Syrian golden hamster. Briefly: Antidyslipidemic activity in high fat diet-fed dyslipidemic syrian golden hamster model assessed as increase in serum HDL level at 10 mg/kg, po administered once daily for 7 days relative to vehicle treated control. The format is functional, Mesocricetus auratus. In short, it runs like this:
as §1

The subject of data set [6] is Syrian golden hamster. Nature of the data set: Antidyslipidemic activity in high fat diet-fed dyslipidemic syrian golden hamster model assessed as decrease in serum total cholesterol level at 10 mg/kg, po administered once daily for 7 days relative to vehicle treated control. The format is functional, Mesocricetus auratus. Details: scale not given: the % may be the effect or the level left. In short, it runs like this: as §1

The test system of data set [7] is Syrian golden hamster. Briefly: Antidyslipidemic activity in high fat diet-fed dyslipidemic syrian golden hamster model assessed as increase in serum ratio of serum HDL/total cholesterol level at 10 mg/kg, po administered once daily for 7 days relative to vehicle treated control. The format is functional, Mesocricetus auratus. In short, it runs like this:
as §1

Data set [8] relates to Syrian golden hamster. Nature of the data set: Antidyslipidemic activity in high fat diet-fed dyslipidemic syrian golden hamster model assessed as increase in serum LDL level at 10 mg/kg, po administered once daily for 7 days relative to vehicle treated control. The format is functional, Mesocricetus auratus. In short, it runs like this:
as §1

The subject of data set [9] is Syrian golden hamster. Briefly: Antidyslipidemic activity in high fat diet-fed dyslipidemic syrian golden hamster model assessed as decrease in serum HDL level at 10 mg/kg, po administered once daily for 7 days relative to vehicle treated control. On the set-up: scale not given: the % may be the effect or the level left. The format is functional, Mesocricetus auratus. In short, it runs like this:
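Male Golden Syrian hamsters (12 weeks, 110 ± 10 g) fed high fat diet with fructose daily days 1–10; dosed orally once daily days 4–10 in 0.1% gum acacia vehicle, eight per group. Blood drawn from retro-orbital plexus into EDTA after last dose; plasma HDL-C by enzymatic auto-analyzer. Reported as % change versus vehicle-treated HFD group; t-test/ANOVA, p < 0.05.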

The target of data set [10] is T1, 3-hydroxy-3-methylglutaryl-coenzyme A reductase (Homo sapiens) (UniProt P04035).
T1 sequence (whole entry): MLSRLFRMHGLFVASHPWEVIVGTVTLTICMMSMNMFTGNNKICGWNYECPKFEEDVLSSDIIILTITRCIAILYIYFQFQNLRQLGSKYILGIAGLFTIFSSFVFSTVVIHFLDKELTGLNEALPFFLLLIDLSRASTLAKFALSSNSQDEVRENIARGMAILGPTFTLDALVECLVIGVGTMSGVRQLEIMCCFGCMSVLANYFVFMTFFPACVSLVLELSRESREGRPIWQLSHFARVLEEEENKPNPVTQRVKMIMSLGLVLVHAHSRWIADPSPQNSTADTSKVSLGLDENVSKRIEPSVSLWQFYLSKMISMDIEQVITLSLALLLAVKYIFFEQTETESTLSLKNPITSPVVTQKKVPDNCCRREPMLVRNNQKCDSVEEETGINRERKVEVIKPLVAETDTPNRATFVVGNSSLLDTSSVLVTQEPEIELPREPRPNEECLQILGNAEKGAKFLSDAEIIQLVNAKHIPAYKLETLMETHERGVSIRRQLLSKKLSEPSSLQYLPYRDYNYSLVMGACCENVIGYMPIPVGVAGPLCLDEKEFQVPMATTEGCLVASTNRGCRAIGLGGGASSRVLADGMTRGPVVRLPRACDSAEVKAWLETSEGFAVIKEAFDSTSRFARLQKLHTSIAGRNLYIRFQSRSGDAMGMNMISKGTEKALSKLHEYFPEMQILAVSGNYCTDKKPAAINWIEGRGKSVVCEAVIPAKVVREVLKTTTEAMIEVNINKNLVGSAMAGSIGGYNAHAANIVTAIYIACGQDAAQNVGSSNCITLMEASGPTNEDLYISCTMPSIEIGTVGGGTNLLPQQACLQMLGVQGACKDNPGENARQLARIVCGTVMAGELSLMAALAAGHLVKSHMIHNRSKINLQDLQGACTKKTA
Nature of the data set: Inhibition of HMG-CoA reductase using HMG-CoA as substrate at 25 uM. In short, it runs like this:
(§2)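 HMG-CoA reductase kit assay using supplied HMGR enzyme, HMG-CoA substrate, NADPH and assay buffer. Test concentrations were 5, 10, 25, 50 and 100 µM, with % inhibition recorded at each.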

For data set [11], the target named is T1, 3-hydroxy-3-methylglutaryl-coenzyme A reductase (Homo sapiens). Nature of the data set: Inhibition of HMG-CoA reductase using HMG-CoA as substrate at 50 uM. In short, it runs like this: as §2
For data set [12], the system named is Syrian golden hamster. Nature of the data set: Antidyslipidemic activity in high fat diet-fed dyslipidemic syrian golden hamster model assessed as increase in serum HDL level at 25 mg/kg, po administered once daily for 7 days relative to vehicle treated control. The format is functional, Mesocricetus auratus. In short, it runs like this:
as §1

Data set [13] has as its system Syrian golden hamster. Nature of the data set: Antidyslipidemic activity in high fat diet-fed dyslipidemic syrian golden hamster model assessed as increase in serum ratio of HDL/total cholesterol level at 25 mg/kg, po administered once daily for 7 days relative to vehicle treated control. The format is functional, Mesocricetus auratus. In short, it runs like this:
as §1

Data set [14] concerns Syrian golden hamster. Nature of the data set: Antidyslipidemic activity in high fat diet-fed dyslipidemic syrian golden hamster model assessed as decrease in serum LDL level at 25 mg/kg, po administered once daily for 7 days relative to vehicle treated control. The format is functional, Mesocricetus auratus. Details: scale not given: the % may be the effect or the level left. In short, it runs like this:
as §1

The target of data set [15] is T1, 3-hydroxy-3-methylglutaryl-coenzyme A reductase (Homo sapiens). Briefly: Inhibition of HMG-CoA reductase using HMG-CoA as substrate at 100 uM. In short, it runs like this: as §2
Data set [16] has the same target. Briefly: Inhibition of HMG-CoA reductase using HMG-CoA as substrate at 5 uM. In short, it runs like this:
as §2

In data set [17] the test system is Syrian golden hamster. Nature of the data set: Antidyslipidemic activity in high fat diet-fed dyslipidemic syrian golden hamster model assessed as decrease in serum total cholesterol level at 25 mg/kg, po administered once daily for 7 days relative to vehicle treated control. The format is functional, Mesocricetus auratus. On the set-up: scale not given: the % may be the effect or the level left. In short, it runs like this:
as §1

The target in data set [18] is T1, 3-hydroxy-3-methylglutaryl-coenzyme A reductase (Homo sapiens). Nature of the data set: Inhibition of HMG-CoA reductase using HMG-CoA as substrate at 10 uM. In short, it runs like this:
as §2

Data set [19] has as its system Syrian golden hamster. Nature of the data set: Antidyslipidemic activity in high fat diet-fed dyslipidemic syrian golden hamster model assessed as decrease in serum triglyceride level at 25 mg/kg, po administered once daily for 7 days relative to vehicle treated control. The format is functional, Mesocricetus auratus. On the set-up: scale not given: the % may be the effect or the level left. In short, it runs like this:
as §1

`Cc1cc(=O)oc2c3c(ccc12)C(=O)/C(=C/NC12CC4CC(CC(C4)C1)C2)C=C3C=O`: the Activity result in data set [1] was “Non-toxic”; in [2] it was 59%; in data set [3] it was 48%; in [4], 0.99 mM; in [5], 1%; in [6] it was 48%. Besides, the Activity in data set [7] came to 93%.
As for `O=C1O[C@H]([C@@H](O)CO)C(O)=C1O`, in [4], the Activity is 3.13 mM.
For `Cc1cc(=O)oc2c3c(ccc12)C(=O)/C(=C/Nc1ccccc1O)C=C3C=O`, the Activity entry in [1] is “Non-toxic”; in data set [3], 42%; in data set [4], 0.36 mM; in data set [8], 12%; in data set [5], 15%; in data set [6] it was 3%. The Activity in data set [7] stood at 19%.
On to `Cc1cccc(C)c1N/C=C1\C=C(C=O)c2c(ccc3c(C)cc(=O)oc23)C1=O`, for which the Activity entry was “Non-toxic” in [1]; 40% in [2]; 16% in [3]; 0.99 mM in data set [4]; 1% in data set [5]; 30% in data set [6]. In data set [7], the Activity worked out at 43%.
In the case of `Cc1cc(=O)oc2c3c(ccc12)C(=O)/C(=C/NCCCl)C=C3C=O`, the Activity entry was “Non-toxic” in data set [1]; 14% in [2]; 47% in [3]; 0.38 mM in [4]; 19% in [5]; 17% in data set [6]. For the same molecule, the Activity in data set [7] amounted to 9%.
As to `CC(C)c1c(C(=O)Nc2ccccc2)c(-c2ccccc2)c(-c2ccc(F)cc2)n1CC[C@@H](O)C[C@@H](O)CC(=O)O` [ATORVASTATIN], the Activity in data set [2] was 23%; in data set [3], 67%; in [5], 2%; in data set [6], 25%; in [7] it was 83%.
As to `Cc1cc(=O)oc2c3c(ccc12)C(=O)/C(=C/NCCBr)C=C3C=O`, the Activity entry in [1] is “Non-toxic”; in data set [2] it was 10%; in data set [9], 1%; in data set [3] it was 40%; in data set [4], 0.1 mM; in [6], 13%. Further, in [7], the Activity was found to be 15%.
For orientation: inhibition means the percentage by which the read-out fell short of the control. On to `CC[C@H](C)C(=O)O[C@H]1C[C@@H](C)C=C2C=C[C@H](C)[C@H](CC[C@@H]3C[C@@H](O)CC(=O)O3)[C@H]21` [LOVASTATIN], for which the inhibition in data set [10] was determined as 69.1%; in data set [11], 77.3%; in data set [15], 84.4%; in data set [16], 27.5%; in [18], 46.7%. The Activity in data set [12] came out at 3%; in data set [13], 12%; in [14], 11%; in data set [17] it was 9%; in [19], 29%.
Regarding `COc1cccc(CN/C=C2\C=C(C=O)c3c(ccc4c(C)cc(=O)oc34)C2=O)c1`, the Activity entry is “Non-toxic” in data set [1]; 59% in data set [2]; 52% in data set [3]; 1.26 mM in [4]; 3% in data set [5]; 47% in [6]. The Activity in data set [7] is 93%.
Consider `Cc1cc(=O)oc2c3c(ccc12)C(=O)/C(=C/NC1CCCCC1)C=C3C=O`, for which the Activity result in data set [1] was “Non-toxic”; in data set [2] it was 10%; in data set [3], 62%; in data set [4] it was 0.3 mM; in data set [5], 1%; in data set [6] it was 14%. Also, the Activity in [7] was 17%.
For `Cc1cc(=O)oc2c3c(ccc12)C(=O)/C(=C/NCCCO)C=C3C=O`, the Activity entry in data set [1] was “Non-toxic”; in data set [2], 21%; in data set [3], 50%; in [4], 1.46 mM; in [5], 3%; in data set [6], 26%. In addition, in data set [7], the Activity was 39%.
As for `Cc1cc(=O)oc2c3c(ccc12)C(=O)/C(=C/NCC(C)(C)CO)C=C3C=O`, the Activity result in data set [1] was “Non-toxic”; in data set [2] it was 36%; in [3], 49%; in data set [4] it was 1.9 mM; in data set [5], 1%; in data set [6], 36%. In addition, the Activity in [7] is listed as 61%.
